The values below come from ChEMBL document CHEMBL1687736, “Identification and biochemical characterization of small-molecule inhibitors of Clostridium botulinum neurotoxin serotype A” (Antimicrob Agents Chemother, 2009).

pIC50, pKi: −log10 of the molar value. The source made the active and inactive calls. The rule behind the calls is not given here.

The target of data set [1] is Botulinum neurotoxin type A (Clostridium botulinum) (UniProt P0DPI0). The data set is described as follows: Inhibition of protease activity of recombinant full-length Clostridium botulinum BoNT/A light chain at 200 uM after 5 mins by HPLC-based assay. The method, boiled down:
(§1)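 Full-length recombinant BoNT/A LC (110-140 nM) with 0.8 mM SNAP-25 17-mer peptide in 50 mM HEPES pH 7.3. Compound was added from DMSO stock without preincubation, then LC, 5 min at 37°C. TFA stop, reverse-phase HPLC. Percent inhibition came from substrate cleaved with versus without compound; the 20 µM data are means ± SD of two independent assays.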

The target is the same in data set [2]. The data set is described as follows: Inhibition of protease activity of recombinant full-length Clostridium botulinum BoNT/A light chain at 20 uM after 5 mins by HPLC-based assay. The method, boiled down:
as §1

Data set [3] is described as follows: Cytotoxicity against mouse Neuro2a cells at >= 10 uM. To be noted: n2a. The format is cell-based.
For data set [4], the target named is T1, Botulinum neurotoxin type A (Clostridium botulinum, UniProt P0DPI0). The data set is described as follows: Inhibition of protease activity of recombinant Clostridium botulinum BoNT/A (1 to 425) light chain after 5 mins by HPLC-based assay. The method, boiled down: (§2)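 Recombinant BoNT/A light chain, full-length at 140 nM or truncated (residues 1-425) at 620 nM final, with 0.8 mM 17-mer SNAP-25 (187-203) peptide in 50 mM HEPES pH 7.3. Inhibitor was added from DMSO at nine concentrations, then 5 min at 37°C. Stopped with 0.7% TFA, cleavage quantified by reverse-phase HPLC, and IC50 derived by log-probit analysis.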

Data set [5] concerns the target T2, Botulinum neurotoxin type B (Clostridium botulinum) (UniProt P10844).
T2 sequence (whole entry): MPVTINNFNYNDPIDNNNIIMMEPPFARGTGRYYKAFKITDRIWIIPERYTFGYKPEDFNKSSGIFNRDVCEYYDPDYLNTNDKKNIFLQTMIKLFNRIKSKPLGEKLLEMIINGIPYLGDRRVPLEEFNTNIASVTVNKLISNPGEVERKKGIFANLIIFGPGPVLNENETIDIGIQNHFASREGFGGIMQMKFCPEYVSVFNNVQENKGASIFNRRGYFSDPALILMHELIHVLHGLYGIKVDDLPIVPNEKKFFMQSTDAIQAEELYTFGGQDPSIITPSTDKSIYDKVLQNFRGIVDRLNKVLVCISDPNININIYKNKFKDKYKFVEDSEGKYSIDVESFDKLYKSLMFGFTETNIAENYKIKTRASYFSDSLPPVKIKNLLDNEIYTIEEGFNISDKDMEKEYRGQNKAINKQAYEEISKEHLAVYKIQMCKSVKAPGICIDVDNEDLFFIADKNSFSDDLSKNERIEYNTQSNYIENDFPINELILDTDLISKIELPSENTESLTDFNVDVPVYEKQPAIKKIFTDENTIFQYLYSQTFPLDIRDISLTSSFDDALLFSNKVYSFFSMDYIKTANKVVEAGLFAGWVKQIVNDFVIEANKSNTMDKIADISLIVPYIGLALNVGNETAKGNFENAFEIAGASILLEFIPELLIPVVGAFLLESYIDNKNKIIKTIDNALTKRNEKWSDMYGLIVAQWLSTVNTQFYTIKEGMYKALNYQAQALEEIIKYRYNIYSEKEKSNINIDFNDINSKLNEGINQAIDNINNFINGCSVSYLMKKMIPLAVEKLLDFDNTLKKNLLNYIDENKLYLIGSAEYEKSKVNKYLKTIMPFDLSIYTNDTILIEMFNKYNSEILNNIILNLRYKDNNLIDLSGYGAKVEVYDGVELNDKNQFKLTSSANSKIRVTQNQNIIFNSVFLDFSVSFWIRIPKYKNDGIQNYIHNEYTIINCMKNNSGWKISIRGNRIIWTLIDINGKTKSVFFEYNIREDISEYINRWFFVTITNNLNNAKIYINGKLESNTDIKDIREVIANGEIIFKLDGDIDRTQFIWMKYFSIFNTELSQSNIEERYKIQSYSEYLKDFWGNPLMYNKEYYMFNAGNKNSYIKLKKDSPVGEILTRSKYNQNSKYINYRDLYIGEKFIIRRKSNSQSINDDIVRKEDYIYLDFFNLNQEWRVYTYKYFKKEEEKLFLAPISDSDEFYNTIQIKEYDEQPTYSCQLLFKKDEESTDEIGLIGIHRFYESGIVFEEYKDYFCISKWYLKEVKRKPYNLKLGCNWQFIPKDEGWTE
Nature of the data set: Inhibition of protease activity of recombinant full-length Clostridium botulinum BoNT/B light chain at 20 uM after 5 mins by HPLC-based assay. The method, boiled down:
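Recombinant BoNT/B LC (30-40 nM) with 0.4 mM 35-mer human VAMP-2 (60-94) peptide, 1 mM DTT, 50 mM HEPES pH 7.3. Compound was added at 20 µM final without preincubation, then 5 min at 37°C. TFA stop, reverse-phase HPLC quantification of cleavage. Means ± SD of two independent assays.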

Data set [6] deals with Botulinum neurotoxin type A (Clostridium botulinum) (UniProt P0DPI0). The data set is described as follows: Inhibition of Clostridium botulinum BoNT/A light chain-mediated SNAP-25 cleavage in mouse Neuro2a cells at 10 uM after 30 mins by Western blotting. The format is cell-based.
The nature of data set [7]: Inhibition of zinc carboxypeptidase A at up to 20 uM. The method, boiled down:
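Carboxypeptidase A kit plate assay: CPA with compounds from DMSO at various concentrations, 5 min at 25°C, then stop solution and absorbance read at 350 nm. Percent inhibition was taken versus CPA with DMSO; potato tuber CPA inhibitor served as control. Two independent determinations, each in triplicate.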

Data set [8] addresses Botulinum neurotoxin type A (Clostridium botulinum) (UniProt P0DPI0). The data set is described as follows: Inhibition of Clostridium botulinum BoNT/A light chain-mediated SNAP-25 cleavage in mouse Neuro2a cells at 15 uM after 30 mins by Western blotting. The format is cell-based.
The target is the same in data set [9]. The data set is described as follows: Inhibition of Clostridium botulinum BoNT/A-mediated neuromuscular block in CD1 mouse phrenic nerve hemidiaphragm assessed as time required to 50% loss of twitch tension at 20 uM after 15 to 20 mins.
The target in data set [10] is T1, Botulinum neurotoxin type A. The data set is described as follows: Inhibition of protease activity of recombinant full-length Clostridium botulinum BoNT/A light chain after 5 mins by HPLC-based assay. The method, boiled down:
as §2

Data set [11] concerns the target Botulinum neurotoxin type A (Clostridium botulinum) (UniProt P0DPI0). Nature of the data set: Inhibition of Clostridium botulinum BoNT/A-mediated neuromuscular block in CD1 mouse phrenic nerve hemidiaphragm assessed as time required to 50% loss of twitch tension at 10 uM after 15 to 20 mins.
For data set [12] the target is unchanged. The data set is described as follows: Inhibition of Clostridium botulinum BoNT/A-mediated neuromuscular block in CD1 mouse phrenic nerve hemidiaphragm assessed as time required to 50% loss of twitch tension at 5 uM after 15 to 20 mins.
Data set [13] has the same target. Nature of the data set: Inhibition of Clostridium botulinum BoNT/A-mediated neuromuscular block in CD1 mouse phrenic nerve hemidiaphragm assessed as time required to 50% loss of twitch tension at 0.5 uM after 15 to 20 mins.
For data set [14], the target named is T1, Botulinum neurotoxin type A. Nature of the data set: Binding affinity to Clostridium botulinum BoNT/A.

Botulinum neurotoxin type A (Clostridium botulinum), sequence (P0DPI0 2-448 limits assumed): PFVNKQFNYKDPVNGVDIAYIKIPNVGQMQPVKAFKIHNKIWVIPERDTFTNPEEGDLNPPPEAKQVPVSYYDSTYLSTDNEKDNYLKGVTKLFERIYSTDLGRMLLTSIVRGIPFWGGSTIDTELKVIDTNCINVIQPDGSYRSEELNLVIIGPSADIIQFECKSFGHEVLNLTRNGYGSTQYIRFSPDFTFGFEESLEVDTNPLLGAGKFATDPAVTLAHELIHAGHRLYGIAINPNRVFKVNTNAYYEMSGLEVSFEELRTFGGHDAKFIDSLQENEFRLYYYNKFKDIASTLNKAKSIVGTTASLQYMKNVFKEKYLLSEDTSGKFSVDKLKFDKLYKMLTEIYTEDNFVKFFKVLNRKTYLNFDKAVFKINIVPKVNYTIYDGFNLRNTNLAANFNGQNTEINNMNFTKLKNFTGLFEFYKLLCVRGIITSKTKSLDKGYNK
T1 sequence (P0DPI0 2-448 limits assumed): as above

A word on the inhibition: it is how much of the control response was suppressed. `Cc1ccc(NC(=O)/C(CC(=O)c2sc(Nc3ccccc3Cl)nc2C)=N/Nc2ccc([N+](=O)[O-])cc2[N+](=O)[O-])c(C)c1`: the inhibition in data set [1] amounted to 85%; in data set [2], 51%.
In the same order, the values of `Cc1ccc([N+](=O)[O-])cc1NC(=O)NNC(=O)CNC(=O)NCc1ccco1` are 75% and 52%.
For `O=C1c2ccccc2C(=O)N1CNc1ccccc1/C(=N/Nc1ccc([N+](=O)[O-])cc1[N+](=O)[O-])c1ccccc1`, in that order: 82% and 49%.
For `O=[N+]([O-])c1ccc(NCCNc2ccc([N+](=O)[O-])cc2)cc1`, in that order: 80% and 44%.
On to `O=[N+]([O-])c1cccc(CN(Cc2cccc([N+](=O)[O-])c2O)c2ccccc2)c1O`, for which the inhibition in data set [1] was 75%; in data set [2], 37%.
Regarding `O=[N+]([O-])c1ccc(NC(c2ccccc2)c2ccc3cccnc3c2O)cc1` (racemic), the inhibition in [1] turned out to be 87%; in data set [2], 52%. Moreover, the Activity result in data set [3] is recorded as “Toxic”.
A word on the pIC50: it is the negative decadic logarithm of the IC50, by convention in mol/L. For the compound `Oc1c(C(Nc2cccc3cccnc23)c2ccccc2)ccc2cccnc12` (racemic), the values for the pIC50 in [4] and in [10] were 5.41 and 5.49, respectively. Further, the inhibition in data set [5] was found to be 6.9%; in [6], 66%; in data set [1] it was 91.9%. Moreover, the outcome in data set [7] was inactive. The result in data set [8] was Active. For the same compound, the TIME in data set [9] turned out to be 1.09 h.
On to `Oc1c(C(Nc2ccccn2)c2ccccc2)ccc2cccnc12` (racemic), for which the pIC50 in [4] is 5.82; in data set [10], 5.80. Moreover, in data set [5], the inhibition was found to be 8.8%. Also, in [11], the TIME worked out at 4.44 h. For the same compound, the inhibition entry in data set [6] is “Active”. Besides, the result in [7] was inactive. In addition, the outcome in data set [8] was Active.
On to `Oc1c(C(Nc2cccnc2)c2ccc(C(F)(F)F)cc2)ccc2cccnc12` (racemic), for which the pIC50 in [4] is 5.30; in [10], 5.33. Besides, the inhibition stood at 30.2% in data set [5] and 92.7% in data set [1]. Also, the inhibition result in data set [6] was “Active”. In [7], the outcome was inactive. Moreover, in data set [8], the result was Active. In [12], the TIME turned out to be 3.6 h.
In the case of `Oc1c(C(Nc2cccnc2)c2ccccc2F)ccc2cccnc12` (racemic), the pIC50 in data set [4] was 5.62; in [10], 5.41. The values for the inhibition in data set [5], in [6] and in data set [1] were 16.8%, 68% and 92.8%, respectively. In addition, the TIME in [11] is 4.68 h. Besides, in data set [7], the result was inactive. Further, in data set [8], the result was Active.
Regarding `CCOc1ccc(C(Nc2cccnc2)c2cc(Cl)c3cccnc3c2O)cc1` (racemic), the pIC50 in data set [4] is 5.80; in data set [10], 5.68. Besides, the inhibition in data set [5] was found to be 31.2%; in data set [1], 96.2%. In data set [6], the inhibition entry was “Active”. Further, in data set [13], the TIME was 4.52 h. Besides, the result in [7] was inactive. For the same compound, the outcome in data set [8] was Active.
For the compound `CC(CO)(Nc1ccc([N+](=O)[O-])cc1[N+](=O)[O-])C(=O)O` (racemic), the inhibition was found to be 65% in [1] and 29% in [2].
By pKi is commonly meant −log10 of the Ki, conventionally taken in molar units. A higher pKi goes with a low Ki. For Ac-CRATKML-NH2, the pKi in data set [14] is 5.72. In data set [9], the result was inactive and the TIME stood at 0.878 h.
